Experimental data: ChEMBL document CHEMBL5661984, “Allosteric ligands for the pharmacologically dark receptors GPR68 and GPR65” (Nature, 2015)
Activity calls are given as the source filed them.

Assays:
[1] = Positive allosteric modulator activity at GPR68 E160A mutant expressed in human HEK293T cells assessed as cAMP production in presence of H+ proton by Split-luciferase based luminescence counter analysis (reference value: 6.6+/-0.3 %); conditions: HEK-293T, condition central nervous system disease
In short: (§1)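 Proton concentration-response of GPR68 (wild type or E160A/K/Q, R189L/M, H269F mutants) in transiently transfected HEK293-T cells. Read-out: GloSensor cAMP, with luciferin loading 90 min at 37°C at pH 8.4. Run with and without increasing modulator concentrations; 20 min at room temperature before luminescence. Proton KA fixed to the proton EC50 without modulator. KB, τA, α, β fitted globally with an operational allosteric model. n=4.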

[2] = Positive allosteric modulator activity at GPR68 H269F mutant transfected in human HEK293T cells assessed as proton-mediated calcium release at 10 uM incubated for 10 mins by Fluo-4 Direct calcium dye based FLIPR assay (reference value: 1.57 +/- 0.01 %); conditions: HEK-293T, condition central nervous system disease
[3] = Positive allosteric modulator activity at GPR68 R189L mutant expressed in human HEK293T cells assessed as cAMP production in presence of H+ proton by Split-luciferase based luminescence counter analysis (reference value: 7.20+/-0.03); assay type: cell-based; conditions: HEK-293T; in short: as §1
[4] = Binding affinity to GPR68 H269F mutant expressed in human HEK293T cells assessed as cAMP production in presence of H+ proton by Split-luciferase based luminescence counter analysis; conditions: condition central nervous system disease; in short: as §1
[5] = Positive allosteric modulator activity at GPR68 E160A mutant expressed in human HEK293T cells assessed as cAMP production in presence of H+ proton by Split-luciferase based luminescence counter analysis (reference value: 7.34+/-0.05); assay type: cell-based; conditions: HEK-293T; in short: as §1
[6] = Positive allosteric modulator activity at GPR68 R189M mutant transfected in human HEK293T cells assessed as proton-mediated calcium release at 10 uM incubated for 10 mins by Fluo-4 Direct calcium dye based FLIPR assay (reference value: 1.43 +/- 0.01 %); conditions: HEK-293T, condition central nervous system disease
[7] = target: T1, G-protein coupled receptor 68 (Homo sapiens, UniProt Q15743); assay: Positive allosteric modulator activity at HA-tagged GPR68 expressed in human HEK293T cells assessed as activation of PKA at pH 7.4 by immunoblotting analysis; assay type: cell-based; conditions: filed as positive allosteric modulator
T1 sequence (Q15743 whole entry): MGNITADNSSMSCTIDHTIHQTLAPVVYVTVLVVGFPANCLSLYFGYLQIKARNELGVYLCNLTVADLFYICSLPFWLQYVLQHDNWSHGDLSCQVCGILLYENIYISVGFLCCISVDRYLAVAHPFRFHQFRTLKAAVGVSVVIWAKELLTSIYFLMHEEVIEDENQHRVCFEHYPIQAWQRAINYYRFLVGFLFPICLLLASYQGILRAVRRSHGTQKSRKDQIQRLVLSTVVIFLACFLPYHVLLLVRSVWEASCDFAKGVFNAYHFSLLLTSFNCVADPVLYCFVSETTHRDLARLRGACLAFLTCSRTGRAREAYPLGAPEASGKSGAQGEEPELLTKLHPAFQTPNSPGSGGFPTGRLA
In short: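 HEK293 cells stably expressing N-terminal HA-tagged human GPR68 (vector-only line as control), selected with 250 μg/ml G418. Confluent cells were switched to Hams-F12 at pH 8.0 or 7.4 for 1 h, then given vehicle or 50 μM compound for 10 min. Lysate immunoblots were probed for HA, total VASP, p-p42/p44 and β-actin, read with infrared-fluorophore secondaries.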

[8] = Toxicity in C57BL/6 mouse assessed as cued memory retrieval by Morris water maze test; conditions: in vivo
[9] = Binding affinity to GPR68 E160A mutant expressed in human HEK293T cells assessed as cAMP production in presence of H+ proton by Split-luciferase based luminescence counter analysis; conditions: condition central nervous system disease; in short: as §1
[10] = target: T1, G-protein coupled receptor 68; assay: Positive allosteric modulator activity at GPR68 expressed in human HEK293T cells assessed as proton-mediated calcium release at 10 uM incubated for 10 mins by Fluo-4 Direct calcium dye based FLIPR assay (reference value: 1.30 %); assay type: functional, cell-based
[11] = Toxicity in C57BL/6 mouse assessed as decreased contextual memory retrieval; conditions: in vivo
In short: (§2)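 Fear conditioning in wild-type and GPR68 KO C57BL/6J congenic mice. Training was 8 min: 3 pairings of a 30-s, 90 dB, 5 kHz tone with a 2-s, 0.6 mA foot shock. Context freezing scored at 24 h over 5 min; cue test at 48 h over 6 min. Freezing defined as no movement for 0.5 s. Compound 10 mg/kg in 10% Tween 80 or saline, 30 min before training. n=6–8 per group. Two-way ANOVA with Bonferroni post-hoc test.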

[12] = target: C-X-C chemokine receptor type 4 (Homo sapiens) (UniProt P61073); assay: Antagonist activity against CXCR4 receptor (unknown origin) transfected in human HEK293T cells at 10 uM incubated for 15 mins in presence of AMD3100 by luminescence counter analysis; assay type: functional, cell-based
Chain of C-X-C chemokine receptor type 4 (Homo sapiens) (P61073 whole entry): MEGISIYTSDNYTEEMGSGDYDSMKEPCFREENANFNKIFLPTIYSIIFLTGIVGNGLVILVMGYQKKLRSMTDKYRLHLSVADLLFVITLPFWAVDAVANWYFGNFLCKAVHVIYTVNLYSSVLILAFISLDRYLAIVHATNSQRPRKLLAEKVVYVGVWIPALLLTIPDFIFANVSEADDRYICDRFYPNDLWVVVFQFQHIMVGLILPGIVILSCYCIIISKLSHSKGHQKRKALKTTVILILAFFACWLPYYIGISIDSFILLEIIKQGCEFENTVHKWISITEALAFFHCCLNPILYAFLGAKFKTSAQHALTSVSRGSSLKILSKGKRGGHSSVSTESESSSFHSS
In short: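 HEK293-T cells transiently transfected with CXCR4 and the GloSensor cAMP reporter, plated in DMEM with 1% dialyzed FBS. Test compound at 10 μM in 20 mM HEPES/HBSS, pH 7.4, 15 min at room temperature. Agonist mode: luciferin (4 mM final) plus 200 nM isoproterenol added, 20 min. Antagonist mode: compound 10 min, then reference agonist at EC80 for 10 min, then luciferin/isoproterenol. Luminescence read. CXCL12 (1 or 3 μM) is the agonist control and AMD3100 (10 μM) the antagonist control. n=2.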

Mus musculus [13] = species on record: Mus musculus; assay: Antipsychotic activity against GPR68 knockout C57BL/6 mouse assessed as cued memory retrieval by Morris water maze test; assay type: functional, organism-based
[14] = Positive allosteric modulator activity at GPR68 E160Q mutant expressed in human HEK293T cells assessed as cAMP production in presence of H+ proton by Split-luciferase based luminescence counter analysis (reference value: 17.0+/-1.5 %); conditions: HEK-293T, condition central nervous system disease; in short: as §1
[15] = target: T1, G-protein coupled receptor 68; assay: Positive allosteric modulator activity at GPR68 expressed in human HEK293T cells assessed as proton-mediated phosphatidylinositol hydrolysis on pH 8.4 at 10 uM incubated for 20 mins by TriLuxMicroBeta counter analysis; assay type: functional, cell-based; conditions: filed as positive allosteric modulator
In short: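 GPR68-transfected HEK293-T cells labeled overnight with 3H-inositol (1 μCi/well) in inositol-free DMEM with 5% dialyzed FBS. Treated for 20 min at pH 8.4 in HBSS with 10 mM HEPES, 10 mM MES and 20 mM LiCl, compound at 10 μM. Extracted with 50 mM ice-cold formic acid, 30 min at 4°C. Captured on YSi beads and counted (cpm/well). n=3. 4-parameter logistic fit.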

Mus musculus [16] = species on record: Mus musculus; assay: […] activity against GPR68 knockout C57BL/6 mouse assessed as contextual memory retrieval; assay type: functional, organism-based; in short: as §2

SMILES: Nc1nc(NCc2ccccc2)nc(-c2ccccc2CO)n1 [Ogerin]
- Emax [1]: 11.7%
- Emax at 10 µM [2]: 1.56%
- EC50 [3]: 43.7 nM
- pKb [4]: 4.33
- EC50 [5]: 11.7 nM
- Emax at 10 µM [6]: 1.36%
- Activity [7]: Active
- Activity [8]: Non-Toxic
- pKb [9]: 4.67
- Emax [10]: 1.07%
- Activity [11]: Toxic
- Activity [12]: inactive
- Activity (Mus musculus [13]): inactive
- Emax [14]: 27.5%
- Activity [15]: Active
- Activity (Mus musculus [16]): inactive
